Laboratory results published in ChEMBL document CHEMBL4732044, “Discovery of a promising agent IQZ23 for the treatment of obesity and related metabolic disorders” (Eur J Med Chem, 2020).
Activity calls are given as the source filed them. No cut-off for these calls is given here.

Columns and labels:
[1] = tested on: 3T3-L1; assay: Cytotoxicity against mouse 3T3-L1 cells assessed as change in LDH releasing level at 5 uM after 6 days by LDH releasing assay; format: cell-based; conditions: 3t3-l1, 144 h, time 6 day
In short: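 Differentiating 3T3-L1 cells were treated at 5 µM for 6 days. Plates were centrifuged and LDH activity in the supernatant was read at 490 nm. Release was expressed as fold = (treated − blank)/(control − blank), with untreated cells as blank and vehicle-differentiated control set to 1.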

[2] = tested on: 3T3-L1; assay: Lipid lowering activity in mouse 3T3-L1 cells assessed as adipogenic cocktail-induced triglyceride levels at 1 uM after 3 days by GPO-POD assay relative to control; format: functional; conditions: time 3 day
In short: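 3T3-L1 cells were differentiated (cocktail on days 0–3, insulin thereafter) with 1 µM compound present during defined windows (days 0–3, 3–6, 6–9, or 0–3/0–6/0–9). TG was measured at day 9 by GPO-POD after Triton X-100 lysis and sonication. TG was normalized to BCA protein and expressed as % of differentiated control.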

[3] = tested on: 3T3-L1; assay: Inhibition of mouse 3T3-L1 cells adipocyte differentiation assessed as reduction in adipogenic cocktail-induced ACC protein expression at 0.3 to 1 uM after 6 days by Western blot analysis; format: functional, cell-based; conditions: dose 0.3-1 µM, time 6.0 day
In short: (§1)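 3T3-L1 preadipocytes were differentiated with cocktail for 3 days, then insulin medium for 3 days, with compound (0.3 or 1 µM) present throughout. Cells were harvested on day 6 and proteins measured by Western blot, with densitometry normalized to actin.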

[4] = tested on: 3T3-L1; assay: Inhibition of mouse 3T3-L1 cells adipocyte differentiation assessed as reduction in adipogenic cocktail-induced SCD1 protein expression at 0.3 to 1 uM after 6 days by Western blot analysis; format: functional, cell-based; conditions: dose 0.3-1 µM, time 6.0 day; in short: as §1
[5] = tested on: C2C12; assay: Activation of AMPK pathway in mouse C2C12 cells assessed as increase in glucose uptake at 0.3 to 1 uM after 6 hrs by 2-NBDG/Hoechst 33342 staining based Confocal microscopic method; format: cell-based; conditions: filed as activator, dose 0.3-1 µM
In short: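 C2C12 myoblasts kept in DMEM with 10% FBS and 1% penicillin/streptomycin at 37 °C under 5% CO2.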

[6] = tested on: 3T3-L1; assay: Activation of AMPK pathway in mouse 3T3-L1 cells assessed as increase in TFAM mRNA expression at 0.3 to 1 uM after 24 hrs by RT-qPCR analysis; format: cell-based; conditions: filed as activator, dose 0.3-1 µM
[7] = tested on: 3T3-L1; assay: Activation of AMPK pathway in mouse 3T3-L1 cells assessed as increase in CPT1beta mRNA expression at 0.3 to 1 uM after 24 hrs by RT-qPCR analysis; format: cell-based; conditions: filed as activator, dose 0.3-1 µM
[8] = tested on: Mus musculus; assay: Antiobesity activity in high fat diet-induced obese C57BL/6J mouse model assessed as decrease in body weight at 20 mg/kg, ip administered for every other days for 6 weeks; format: functional, organism-based
In short: (§2)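 Male C57BL/6J mice (7–8 weeks) fed HFC diet (60% fat, 1% cholesterol) for up to 14 weeks. From week 9, given 20 mg/kg i.p. every other day for 6 weeks in saline with 10% ethanol and 10% castor oil, or vehicle. Body weight and food intake recorded daily. At end, mice fasted 6 h, anesthetized, and blood collected into EDTA. Plasma chemistry run on an auto-analyzer; insulin by ultra-sensitive ELISA.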

[9] = tested on: Mus musculus; assay: Antiobesity activity in high fat diet-induced obese C57BL/6J mouse model assessed as decrease in lean mass at 20 mg/kg, ip administered for every other days for 6 weeks; format: functional, organism-based
[10] = tested on: Mus musculus; assay: Antiobesity activity in high fat diet-induced obese C57BL/6J mouse model assessed as decrease in size of adipocytes at 20 mg/kg, ip administered for every other days for 6 weeks by H and E staining based assay; format: functional, organism-based
[11] = tested on: Mus musculus; assay: Antiobesity activity in high fat diet-induced obese C57BL/6J mouse model assessed as decrease in AUC of GTT at 20 mg/kg, ip administered for every other days for 3 weeks by GTT method; format: functional, organism-based
In short: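 Male C57BL/6J mice on HFC diet dosed i.p. For GTT, after 3 weeks of treatment: 6 h fast, then i.p. glucose 2 g/kg. For ITT, after 6 weeks: 6 h fast, then i.p. insulin 0.4 U/mouse. Tail-vein glucose measured at 0, 15, 30, 60 and 120 min; AUC calculated.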

[12] = tested on: Mus musculus; assay: Antiobesity activity in high fat diet-induced obese C57BL/6J mouse model assessed as decrease in TG level at 20 mg/kg, ip administered for every other days for 6 weeks by Oil-red O staining based assay; format: functional, organism-based
In short: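 Male C57BL/6J mice on HFC diet, dosed 20 mg/kg i.p. every other day for 6 weeks. Tissues fixed in 4% formaldehyde, paraffin-embedded, cut into 4 µm sections and stained with H&E or Oil-red O. Six random fields per sample scored blind.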

[13] = Apparent volume of distribution in Sprague-Dawley rat at 2 mg/kg, iv up to 24 hrs by LC-MS/MS analysis; format: ADME, organism-based; conditions: in vivo, read-out: Vz
In short: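 Male SD rats (180–220 g, n = 3) received compound in ethanol/saline (5:95), either intravenously at 2 mg/kg or intragastrically at 5 mg/kg. Plasma was sampled at 0, 0.5, 1, 2, 4, 8, 12 and 24 h. Concentrations were measured by LC-MS/MS, and PK parameters were calculated from the concentration–time data.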

[14] = tested on: Mus musculus; assay: Antiobesity activity in high fat diet-induced obese C57BL/6J mouse model assessed as blood urea nitrogen level at 20 mg/kg, ip administered for every other days for 6 weeks by auto-analyzer method (reference value: 14.6 +/- 1.4 mM); format: functional
[15] = tested on: Mus musculus; assay: Antiobesity activity in high fat diet-induced obese C57BL/6J mouse model assessed as creatinine level at 20 mg/kg, ip administered for every other days for 6 weeks by auto-analyzer method (reference value: 14.9 +/- […]); format: functional; in short: as §2
[16] = tested on: Mus musculus; assay: Antiobesity activity in high fat diet-induced obese C57BL/6J mouse model assessed as glucose level at 20 mg/kg, ip administered for every other days for 6 weeks by auto-analyzer method (reference value: 11.8 +/- 1.3 mM); format: functional; in short: as §2
[17] = tested on: Mus musculus; assay: Antiobesity activity in high fat diet-induced obese C57BL/6J mouse model assessed as TG level at 20 mg/kg, ip administered for every other days for 6 weeks by auto-analyzer method (reference value: 1.2 +/- 0.02 mM); format: functional; in short: as §2
[18] = tested on: Mus musculus; assay: Antiobesity activity in high fat diet-induced obese C57BL/6J mouse model assessed as insulin level at 20 mg/kg, ip administered for every other days for 6 weeks by ELISA (reference value: 3.5 +/- 0.6 ng/ml); format: functional; in short: as §2
[19] = tested on: Mus musculus; assay: Antiobesity activity in high fat diet-induced obese C57BL/6J mouse model assessed as LDL cholesterol level at 20 mg/kg, ip administered for every other days for 6 weeks by auto-analyzer method (reference value: 0.9 +/- 0.4 mM); format: functional; in short: as §2
[20] = tested on: 3T3-L1; assay: Activation of AMPK pathway in mouse 3T3-L1 cells assessed as increase in CPT-1beta mRNA expression at 1 uM after 24 hrs by RT-qPCR analysis; format: cell-based; conditions: filed as activator
[21] = Apparent volume of distribution in Sprague-Dawley rat at 2 mg/kg, iv up to 24 hrs by LC-MS/MS analysis; conditions: in vivo, read-out: Vz

With COc1ccc2[nH]c(-c3nc(NCCCCN4CCCC4)c4ccccc4n3)c(C=O)c2c1 the Activity [1] was “Non-Toxic”, the Activity [2] was 74.2% and the inhibition [3] was “Active”. The inhibition [4] was “Active”, the Activity [5] was “Active” and the Activity [6] was “Active”. The Activity [7] was “Active”, the Activity [8] was “Active” and the Activity [9] was “Active”. The Activity [10] was “Active”, the Activity [11] was “Active” and the Activity [12] was “Active”. The Vd [13] was 40.7 L/kg, the Activity [14] was 11.5 mM and the Activity [15] was 14.5 µM. It also gave an Activity [16] of 9.3 mM, an Activity [17] of 0.92 mM and an Activity [18] of 2.2 ng/mL. The Activity [19] was 0.81 mM.

In the case of CN(C)CCCNc1nc(-c2[nH]c3ccccc3c2C=O)nc2ccccc12, the Activity [20] is reported as “Active” and the Vd [21] is reported as 33.8 L/kg.
